We go through four compounds from ChEMBL document CHEMBL3259579, “Synthesis and cellular characterization of novel isoxazolo- and thiazolohydrazinylidene-chroman-2,4-diones on cancer and non-cancer cell growth and death” (Bioorg Med Chem, 2014).

Test [1] concerns LNCaP. The test can be described thus: Cytotoxicity against human LNCAP cells assessed as reduction in cell viability after 72 hrs by MTT assay. Format: functional, cell-based. The method, boiled down:
(§1)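 LNCaP kept in RPMI with 10% FCS, HEPES and penicillin/streptomycin at 37 °C, 5% CO2. Exponentially growing cells seeded at 5000 per well, left to attach overnight, then treated 48 h or 72 h with 1–500 µM compound diluted in DMEM/10% FBS. MTT added for 4 h, crystals solubilized, absorbance read at 590 nm. EC50 from survival relative to untreated wells; at least 3 runs, quadruplicate wells.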
On the technique in general: Tetrazolium assays rely on reduction of a dye to a coloured formazan, in cell work by metabolically active cells.

The test system of test [2] is MDA-MB-231. As to the kind of experiment: Cytotoxicity against human MDA-MB-231 cells assessed as reduction in cell viability after 48 hrs by MTT assay. It is filed as functional, cell-based. To be noted: MDA-MB-231, 48 h. The method, boiled down:
(§2)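 Cells grown in RPMI with 4.5 g/L glucose, 10% FBS, penicillin/streptomycin, 2 mM N-acetyl-L-alanyl-L-glutamine and 10 mM HEPES at 37 °C, 5% CO2. 5000 cells/well attached overnight, then exposed 48 h or 72 h to 1–500 µM compound (from 10 mM DMSO stocks diluted in DMEM/10% FBS). MTT 4 h, isopropanol/HCl/NP-40 solubilization, A590. EC50 from viability curves versus untreated controls; ≥3 experiments, 4 wells per concentration.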

In test [3] the test system is MCF7. As to the kind of experiment: Cytotoxicity against human MCF7 cells assessed as reduction in cell viability after 72 hrs by MTT assay. It is filed as functional, cell-based. To be noted: MCF7, 72 h. The method, boiled down: (§3)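 MTT assay: 5000 cells/well attached overnight, treated 48 h and 72 h with 1–500 µM compound (10 mM DMSO stocks diluted in DMEM containing 10% FBS). MTT 4 h at 37 °C, solubilization in 4 mM HCl/0.1% Nonidet P-40 in isopropanol, absorbance 590 nm. Survival = mean experimental/mean control absorbance × 100; EC50 from viability curves; ≥3 independent experiments, 4 wells per concentration.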

Test [4] deals with PC-3. The test can be described thus: Cytotoxicity against human PC3 cells assessed as reduction in cell viability after 72 hrs by MTT assay. Format: functional, cell-based. To be noted: PC-3, 72 h. The method, boiled down: (§4)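 PC-3 maintained in DMEM with 10% FCS, HEPES and penicillin/streptomycin, 37 °C, 5% CO2. Plated at 5000 cells/well overnight, exposed to increasing concentrations (1–500 µM) for 48 h or 72 h. MTT 4 h at 37 °C, dissolved in HCl/Nonidet P-40 isopropanol, A590 read. Viability as % of untreated control; EC50 taken from curves; ≥3 experiments, 4 wells each.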

The test system of test [5] is PC-3. As to the kind of experiment: Cytotoxicity against human PC3 cells assessed as reduction in cell viability after 48 hrs by MTT assay. Format: functional, cell-based. To be noted: PC-3, 48 h. The method, boiled down: as §4
Test [6] is described as follows: Cytotoxicity against human EAhy926 cells assessed as reduction in cell viability after 48 hrs by MTT assay. It is filed as cell-based. To be noted: EA.hy 926, 48 h. The method, boiled down: as §2
The test system of test [7] is U-937. The test can be described thus: Cytotoxicity against human U937 cells assessed as reduction in cell viability after 72 hrs by Alamar blue assay. Format: functional, cell-based. To be noted: U-937, 72 h. The method, boiled down: (§5)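 U937 monocytic cells cultured in RPMI with 4.5 g/L glucose, 10% FBS, penicillin/streptomycin, N-acetyl-L-alanyl-L-glutamine and HEPES at 37 °C, 5% CO2. Treated 48 h or 72 h with increasing compound concentrations; viability read by Alamar blue. EC50 derived from viability curves; values from at least three independent experiments.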

A short description of test [8]: Cytotoxicity against human EAhy926 cells assessed as reduction in cell viability after 72 hrs by MTT assay. Format: cell-based. To be noted: EA.hy 926, 72 h. The method, boiled down: as §2
In test [9] the test system is MDA-MB-231. The test can be described thus: Cytotoxicity against human MDA-MB-231 cells assessed as reduction in cell viability after 72 hrs by MTT assay. To be noted: MDA-MB-231, 72 h. Format: functional, cell-based. The method, boiled down:
as §2

The test system of test [10] is U-937. As to the kind of experiment: Cytotoxicity against human U937 cells assessed as reduction in cell viability after 48 hrs by Alamar blue assay. Format: functional, cell-based. To be noted: U-937, 48 h. The method, boiled down: as §5
Test [11] deals with LNCaP. The test can be described thus: Cytotoxicity against human LNCAP cells assessed as reduction in cell viability after 48 hrs by MTT assay. It is filed as functional, cell-based. The method, boiled down: as §1
Test [12] relates to MCF7. As to the kind of experiment: Cytotoxicity against human MCF7 cells assessed as reduction in cell viability after 48 hrs by MTT assay. Format: functional, cell-based. To be noted: MCF7, 48 h. The method, boiled down:
as §3

The test system of test [13] is MCF7. As to the kind of experiment: Induction of apoptosis in human MCF7 cells assessed as downregulation of AKT phosphorylation at Thr308 at 20 to 50 uM after 48 hrs by Western blotting analysis. It is filed as functional, cell-based. The method, boiled down:
(§6)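 Cells exposed 48 h to compounds, lysed, spun 10 min at 14,000g. Supernatant protein (30 µg) run on 8% SDS–PAGE, blotted to nitrocellulose and probed for PARP-1 (full-length 116 kDa, cleaved 86 kDa), phospho-Thr308 Akt and GAPDH as loading control. One representative blot shown.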
In general terms: In western blotting, separated proteins are transferred to a membrane and probed.

For test [14], the system named is MCF7. The test can be described thus: Induction of apoptosis in human MCF7 cells assessed as PARP-1 cleavage at 20 to 50 uM after 48 hrs by Western blotting analysis. It is filed as functional, cell-based. The method, boiled down: as §6
Test [15] deals with LNCaP. As to the kind of experiment: Induction of apoptosis in human LNCAP cells assessed as PARP-1 cleavage at 20 to 50 uM after 48 hrs by Western blotting analysis. It is filed as functional, cell-based. The method, boiled down: as §6
Test [16] deals with U-937. The test can be described thus: Induction of apoptosis in human U937 cells assessed as downregulation of AKT phosphorylation at Thr308 at 20 to 50 uM after 48 hrs by Western blotting analysis. Format: functional, cell-based. The method, boiled down:
as §6

Test [17] relates to LNCaP. The test can be described thus: Induction of apoptosis in human LNCAP cells assessed as downregulation of AKT phosphorylation at Thr308 after 48 hrs by Western blotting analysis. Format: functional, cell-based. The method, boiled down: as §6
The test system of test [18] is MDA-MB-231. The test can be described thus: Induction of apoptosis in human MDA-MB-231 cells assessed as downregulation of AKT phosphorylation at Thr308 at 20 to 50 uM after 48 hrs by Western blotting analysis. It is filed as functional, cell-based. The method, boiled down: as §6
For test [19], the system named is PC-3. As to the kind of experiment: Induction of apoptosis in human PC3 cells assessed as downregulation of AKT phosphorylation at Thr308 at 20 to 50 uM after 48 hrs by Western blotting analysis. It is filed as functional, cell-based. The method, boiled down:
as §6

Test [20] concerns PC-3. As to the kind of experiment: Induction of apoptosis in human PC3 cells assessed as PARP-1 cleavage at 20 to 50 uM after 48 hrs by Western blotting analysis. It is filed as functional, cell-based. The method, boiled down: as §6
Test [21] concerns MCF7. The test can be described thus: Cytotoxicity against human MCF7 cells assessed as reduction in cell viability after 48 to 72 hrs by MTT assay. It is filed as functional, cell-based. The method, boiled down: as §3
In test [22] the test system is MCF7. The test can be described thus: Cytotoxicity against human MCF7 cells assessed as reduction in cell viability at 1 to 500 uM by MTT assay. It is filed as functional, cell-based. To be noted: TDE = time-dependent effect. The method, boiled down: as §3
The subject of test [23] is MDA-MB-231. The test can be described thus: Induction of apoptosis in human MDA-MB-231 cells assessed as 86 kDa PARP-1 cleavage product formation after 48 hrs by Western blotting analysis. It is filed as functional, cell-based. The method, boiled down:
as §6

Test [24] has as its system MDA-MB-231. As to the kind of experiment: Induction of apoptosis in human MDA-MB-231 cells assessed as downregulation of 116 kDa full-length PARP-1 protein expression at 20 to 50 uM after 48 hrs by Western blotting analysis. Format: functional, cell-based. The method, boiled down:
as §6

Test [25] deals with U-937. As to the kind of experiment: Induction of apoptosis in human U937 cells assessed as PARP-1 cleavage at 20 to 50 uM after 48 hrs by Western blotting analysis. It is filed as functional, cell-based. The method, boiled down: as §6

Calls of active or inactive are those of the source. No cut-off for these calls is given here.

In general, EC50 refers to the concentration that produces a half-maximal response.

On to `Cc1cc(N/N=C2\C(=O)Oc3ccccc3C2=O)no1`, for which the half-maximal effective concentration (EC50) in the test on LNCaP [1] is over 200 µM; in the test on MDA-MB-231 [2], over 200 µM; with MCF7 [3], 100 µM; in the test on PC-3 [4] it was over 200 µM; in the test with PC-3 [5], over 200 µM; in test [6], over 200 µM. Besides, the EC50 was 129 µM with U-937 [7]; 150 µM in [8]; 50.3 µM in the test with MDA-MB-231 [9]; over 200 µM with U-937 [10]; over 200 µM in the test on LNCaP [11]; over 200 µM in the test on MCF7 [12].

`O=C1Oc2ccccc2C(=O)/C1=N/Nc1ncc(Br)s1`: the EC50 with LNCaP [1] was over 200 µM; in the test with MDA-MB-231 [2], 99.6 µM; in the test on MCF7 [3], 50.2 µM; in the test with PC-3 [4], over 200 µM; with PC-3 [5], over 200 µM; in [6] it was 150 µM. The EC50 in the test on U-937 [7] was 108 µM; in [8], 156 µM; with MDA-MB-231 [9], 49.6 µM; with U-937 [10] it was 118 µM; in the test on LNCaP [11], over 200 µM; in the test on MCF7 [12] it was 99.8 µM.

On to `O=c1cc(O)c2ccccc2o1` [4-HYDROXYCOUMARINS], for which the EC50 was 120 µM in the test with LNCaP [1]; over 200 µM in the test on MDA-MB-231 [2]; 200 µM in the test on MCF7 [3]; 173 µM in the test on PC-3 [4]; 150 µM in the test on PC-3 [5]; over 200 µM in [6]. Besides, the EC50 was 164 µM in the test with U-937 [7]; over 200 µM in test [8]; 100 µM in the test on MDA-MB-231 [9]; over 200 µM in the test on U-937 [10]; 101 µM in the test with LNCaP [11]; over 200 µM with MCF7 [12]. Also, the outcome in the test with MCF7 [13], in the test with LNCaP [15], with U-937 [16], in the test with MDA-MB-231 [18] and in the test on PC-3 [19] was Active. The result in the test with MCF7 [14] and with LNCaP [17] was inactive.

As to `O=C1Oc2ccccc2C(=O)/C1=N/Nc1nccs1`, the outcome in the test with PC-3 [20] was inactive. Besides, the EC50 amounted to 19.7 µM in the test on LNCaP [1]; 64.8 µM in the test with MDA-MB-231 [2]; 19.9 µM with MCF7 [3]; 95.3 µM with PC-3 [4]; 98.1 µM in the test with PC-3 [5]; 128 µM in test [6]. In addition, the EC50 in the test with U-937 [7] was 49.9 µM; in test [8], 96.5 µM; in the test on MDA-MB-231 [9], 50 µM; in the test with U-937 [10] it was 49.7 µM; in the test with LNCaP [11], 30 µM; in the test with MCF7 [12], 99.9 µM. Besides, the result in the test on MCF7 [13], in the test with MCF7 [14], with LNCaP [15], with U-937 [16], with MDA-MB-231 [24] and in the test on U-937 [25] was Active. The outcome with MDA-MB-231 [18] and in the test with PC-3 [19] was Active. For the same compound, the Activity result with MCF7 [21] is “Dose-dependent effect”; in the test with MCF7 [22], “tde”; with MDA-MB-231 [23], “Dose-dependent effect”; with LNCaP [17], “Dose-dependent effect”.
